“Also recorded” adds a separate entry of the source. Like-named read-outs stand apart in the source and are kept apart here. Positions of bridges follow the written chain, without caps; N, C: chain ends. Residues, ends and D or L forms follow the SMILES beside them. No end group written: not given here.
Legend:
KV1.2 [1] = molecular target: T1, KV1.2 (Homo sapiens, UniProt P16389); assay: Voltage dependence of activation; assay type: cell-based; conditions: KV1.2, 2 nM Cm28
Summary of the method: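 CHO cells were transiently transfected with GFP-tagged hKV1.2 and recorded by whole-cell clamp 24–36 h later at 20–25°C. For G-V, 300-ms steps from −70 to +80 mV in 10 mV increments were applied, with tail currents at −120 mV normalized to the maximum. For instantaneous I-V, 200-ms ramps to +50 mV were used. Pulses were given every 15 s. Traces are three-trace averages in control and at equilibrium block.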

hKV1.1 = assay: Selectivity, patch-clamp, hKV1.1 in CHO cells; assay type: cell-based, human
Summary of the method: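 hKV1.1 (KCNA1, GFP-tagged vector) transiently transfected into CHO cells with Lipofectamine; GFP-positive cells recorded 24–36 h later by whole-cell voltage clamp. Normal bath (mM): 145 NaCl, 5 KCl, 2.5 CaCl2, 1 MgCl2, 5.5 glucose, 10 HEPES, pH 7.35. Remaining current fraction = peak current with/without 150 nM toxin at equilibrium block; mean ± SEM.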

CD4^+ TEM lymphocytes [2] = assay: LDH cytotoxicity assay; assay type: cell-based, human; conditions: for cytotoxicity (LDH): 24 h culture, 1.5 μM Cm28 or 50 nM rMgTx, quiescent or TCR-activated cells, three independent experiments
Summary of the method: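 CD4+ TEM cells, unstimulated or anti-CD3-stimulated, were cultured 24 h with or without test peptide. Medium samples were mixed with LDH reaction substrate for 30 min in the dark, then stop solution was added. Activity was taken as A490 minus A680, and percent cytotoxicity was calculated against controls. Spontaneous and maximum controls were sterile water and lysis buffer (45 min, 37°C). Positive control: 50 mM NaN3. Three donors, two technical repeats, mean ± SEM.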

KV1.2 [3] = molecular target: T1, KV1.2; assay: Binding kinetics of Cm28 block of KV1.2; assay type: cell-based
Summary of the method: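 KV1.2 transiently transfected into CHO cells; GFP-positive cells recorded 24–36 h post-transfection by whole-cell voltage clamp. Normal bath (mM): 145 NaCl, 5 KCl, 2.5 CaCl2, 1 MgCl2, 5.5 glucose, 10 HEPES, pH 7.35. 15-ms pulses to +50 mV from Vh −120 mV every 15 s with 2 nM toxin. Normalized peak current versus time fitted single-exponentially for wash-in/wash-out (τon, τoff); kon, koff from bimolecular model.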

hHV1 = assay: Selectivity, patch-clamp, hHV1 in CHO cells; assay type: cell-based, human; conditions: 150 nM Cm28, 8–20 pulses (2–5 min), n ≥ 3
Summary of the method: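 Whole-cell proton current measured with a 1.0-s ramp to +100 mV from Vh −60 mV every 15 s. Bath (mM): 60 Na L-aspartate, 80 MES, 5.5 glucose, 6 MgCl2, pH 7.4. Pipette (mM): 90 Na L-aspartate, 80 MES, 6 MgCl2, 3.3 glucose, pH 6.17. Remaining current fraction (peak I/I0) taken at 150 nM after 8–20 pulses; mean ± SEM, n ≥ 3.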

KV1.3 [4] = molecular target: T2, KV1.3 (Homo sapiens, UniProt P22001); assay type: cell-based
Summary of the method: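 PBMCs from healthy donors were cultured 3–6 days in RPMI 1640 with 10% FBS and PHA (2, 5 or 10 µg/ml) to raise KV1.3. Whole-cell currents were evoked by 15-ms pulses to +50 mV from −120 mV every 15 s at 20–25°C, with gravity perfusion. Remaining current fraction was peak I/I0 at equilibrium block. Points (3–5 records each) were Hill-fitted for Kd and H. Perfusion control was 10 mM TEA+; wash-out used toxin-free solution.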

hNaV1.5 = assay: Selectivity, patch-clamp, hNaV1.5 in CHO cells; assay type: cell-based, human; conditions: 150 nM Cm28, 8–20 pulses (2–5 min), n ≥ 3
Summary of the method: (§1)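 Whole-cell Na+ currents evoked by 15-ms steps to 0 mV every 10 s. Normal Na+-based bath, pH 7.35. Pipette (mM): 10 NaCl, 105 CsF, 10 HEPES, 10 EGTA, pH 7.2. Remaining peak current fraction at 150 nM after 8–20 pulses (2–5 min); mean ± SEM, n ≥ 3. NaV1.4 was recorded in HEK293 cells stably expressing the channel.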

hKV11.1 (hERG1) = assay: Selectivity, patch-clamp, hKV11.1 in human embryonic kidney 293 cells; assay type: cell-based; conditions: 150 nM Cm28, 8–20 pulses (2–5 min), n ≥ 3
Summary of the method: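 HEK293 cells stably expressing hKV11.1. Pipette (mM): 140 KCl, 2 MgCl2, 10 HEPES, 10 EGTA, pH 7.3. Step to +20 mV (1.25 s) from Vh −80 mV, then −40 mV (2 s), every 30 s. Peak tail current I/I0 at 150 nM after 8–20 pulses; n ≥ 3.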

KV1.2 [5] = molecular target: T1, KV1.2; assay: Whole-cell patch-clamp block of KV1.2 current, transiently transfected CHO cells; assay type: cell-based
Summary of the method: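 hKV1.2 was expressed transiently in CHO cells, and GFP-positive cells were recorded 24–36 h after transfection. Whole-cell currents were evoked by 15-ms pulses to +50 mV from −120 mV every 15 s at 20–25°C, with leak below 10%, using gravity perfusion. RCF was peak I/I0 at equilibrium block.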

KV1.3 [6] = molecular target: T2, KV1.3; assay: Binding kinetics of Cm28 block of KV1.3; assay type: cell-based
Summary of the method: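 Activated human peripheral T lymphocytes (PHA-stimulated PBMCs) recorded by whole-cell voltage clamp in normal Na+-based bath, pH 7.35. 15-ms pulses to +50 mV from Vh −120 mV every 15 s. Wash-in and wash-out time courses of normalized peak current fitted with single exponentials. 1/τon and 1/τoff versus toxin concentration fitted by linear regression to give kon and koff, assuming simple bimolecular binding.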

[7] = system: IL2R expression in CD4^+ TEM lymphocytes; assay: Expression of IL2R; assay type: cell-based, human
Summary of the method: (§2)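 CD4+ TEM cells were isolated from healthy-donor PBMCs by negative magnetic selection and held at 1 × 10^6 cells/ml in RPMI 1640 with 10% FBS. They were pre-incubated 30 min with test peptide, then stimulated 24 h at 37°C on plate-bound anti-CD3 (OKT3, 1 µg/well) with toxin kept present. Cells were stained 20 min at 4°C with anti-CD25 and anti-CD154. Gating was FSC/SSC, 10,000 events. MFI was normalized to the stimulated untreated control. Duplicates, three donors.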

mKCa1.1 = assay: Selectivity, patch-clamp, mKCa1.1 in human embryonic kidney 293 cells; assay type: cell-based; conditions: 150 nM Cm28, 8–20 pulses (2–5 min), n ≥ 3
Summary of the method: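 HEK293 cells stably expressing mKCa1.1 recorded in whole-cell mode in normal bath (145 NaCl, 5 KCl, 2.5 CaCl2, 1 MgCl2, 5.5 glucose, 10 HEPES mM, pH 7.35). Cells depolarized to +100 mV for 600 ms from Vh −100 mV. Peak I/I0 at 150 nM after 8–20 pulses (2–5 min); mean ± SEM, n ≥ 3.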

hKCa3.1 = assay: Selectivity, patch-clamp, hKCa3.1 in CHO cells; assay type: cell-based, human; conditions: 150 nM Cm28, 8–20 pulses (2–5 min), n ≥ 3
Summary of the method: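 Whole-cell KCa3.1 currents recorded with 150-ms ramps to +50 mV from −120 mV every 10 s. Bath (mM): 145 Na L-aspartate, 5 KCl, 10 HEPES, 5.5 glucose, 2.5 CaCl2, 1 MgCl2, pH 7.4. Pipette (mM): 150 K-Asp, 5 HEPES, 8.5 CaCl2, 1.0 MgCl2, pH 7.22. Peak I/I0 at 150 nM after 8–20 pulses (2–5 min); mean ± SEM, n ≥ 3.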

hNaV1.4 = assay: Selectivity, patch-clamp, hNaV1.4 in human embryonic kidney 293 cells; assay type: cell-based; conditions: 150 nM Cm28, 8–20 pulses (2–5 min), n ≥ 3
Summary of the method: as §1

[8] = system: CD40L expression in CD4^+ TEM lymphocytes; assay: Expression of CD40L; assay type: cell-based, human
Summary of the method: as §2

hKV1.5 = assay: Selectivity, patch-clamp, hKV1.5 in CHO cells; assay type: cell-based, human; conditions: 150 nM Cm28, 8–20 pulses (2–5 min), n ≥ 3
Summary of the method: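 Whole-cell KV1.5 currents recorded in normal bath (mM): 145 NaCl, 5 KCl, 2.5 CaCl2, 1 MgCl2, 5.5 glucose, 10 HEPES, pH 7.35. Remaining current fraction calculated as the ratio of peak currents with and without 150 nM test compound after 8–20 repeated depolarizing pulses (2–5 min). Reported as mean ± SEM, n ≥ 3.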

KV channels = conditions: ref Bartok et al., 2014, cited from earlier work
CD4^+ TEM lymphocytes [9] = assay: Cell viability, Zombie NIR flow cytometry; assay type: cell-based, human; conditions: 24 h culture, 1.5 μM Cm28 or 50 nM rMgTx, quiescent or TCR-activated cells, three independent experiments
[10] = 1.5 µM Cm28, anti-CD3–activated, 24 h
[11] = US + Cm28 (1.5 µM), not exposed to anti-CD3
[12] = 5 nM rMgTx, 30 min pre-incubation, 24 h anti-CD3 stimulation, decreased to

T2 sequence (P22001 whole entry, the tested form may be a part): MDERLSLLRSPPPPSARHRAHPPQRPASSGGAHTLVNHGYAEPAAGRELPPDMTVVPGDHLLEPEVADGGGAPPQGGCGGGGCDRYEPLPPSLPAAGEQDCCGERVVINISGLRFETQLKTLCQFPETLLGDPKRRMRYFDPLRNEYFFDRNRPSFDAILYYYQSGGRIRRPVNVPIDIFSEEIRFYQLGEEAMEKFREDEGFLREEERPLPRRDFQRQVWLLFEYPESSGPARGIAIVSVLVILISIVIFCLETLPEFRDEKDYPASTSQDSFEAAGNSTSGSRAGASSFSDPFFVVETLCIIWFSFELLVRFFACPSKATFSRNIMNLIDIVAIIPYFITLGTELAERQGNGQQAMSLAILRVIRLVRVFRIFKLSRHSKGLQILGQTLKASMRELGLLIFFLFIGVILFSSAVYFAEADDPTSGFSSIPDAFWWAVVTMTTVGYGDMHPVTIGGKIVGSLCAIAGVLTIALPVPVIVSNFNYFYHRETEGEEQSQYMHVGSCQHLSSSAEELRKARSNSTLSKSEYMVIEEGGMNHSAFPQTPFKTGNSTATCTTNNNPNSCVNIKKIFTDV
T1 sequence (P16389 whole entry): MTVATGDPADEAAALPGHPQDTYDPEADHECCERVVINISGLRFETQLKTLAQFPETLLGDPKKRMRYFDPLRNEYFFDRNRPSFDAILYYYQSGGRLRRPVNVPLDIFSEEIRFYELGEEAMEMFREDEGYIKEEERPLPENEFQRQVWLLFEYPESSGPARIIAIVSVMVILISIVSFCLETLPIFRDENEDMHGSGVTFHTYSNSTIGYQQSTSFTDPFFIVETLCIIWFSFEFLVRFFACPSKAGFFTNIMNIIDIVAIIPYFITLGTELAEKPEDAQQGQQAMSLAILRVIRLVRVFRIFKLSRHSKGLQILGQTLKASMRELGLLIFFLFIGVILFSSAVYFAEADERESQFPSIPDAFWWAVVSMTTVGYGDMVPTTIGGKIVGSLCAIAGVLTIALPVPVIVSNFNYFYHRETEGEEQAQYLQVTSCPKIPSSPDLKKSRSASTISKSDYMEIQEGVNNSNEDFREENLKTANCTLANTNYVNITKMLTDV

CC(C)[C@@H]1NC(=O)[C@@H]2CSSC[C@H](NC(=O)[C@@H](N)CCCCN)C(=O)N[C@@H](CCCNC(=N)N)C(=O)N[C@@H](CCC(=O)O)C(=O)N[C@H]3CSSC[C@H](NC(=O)[C@H](CCCCN)NC(=O)CNC(=O)[C@H](CC(N)=O)NC1=O)C(=O)N[C@@H](C(C)C)C(=O)N[C@H](C(=O)N1CCC[C@H]1C(=O)N[C@@H](C)C(=O)O)CSSC[C@H](NC(=O)[C@H](CO)NC(=O)[C@@H]1CCCN1C(=O)[C@H](CO)NC(=O)[C@H]([C@@H](C)O)NC(=O)[C@H](CC(N)=O)NC(=O)CNC3=O)C(=O)N[C@@H](Cc1ccc(O)cc1)C(=O)N[C@@H](Cc1ccccc1)C(=O)N[C@@H](CO)C(=O)NCC(=O)N[C@@H](CC(N)=O)C(=O)N2 [Cm28] (H-KCRECGNTSPSCYFSGNCVNGKCVCPA-OH; disulfide 2-18, 5-23, 12-25; N-terminus assumed)
shift in G-V curve / activation threshold (KV1.2 [1]): did not introduce any substantial shift in the G-V curve of KV1.2 | reduction of KV1.1 current (hKV1.1; 150 nM Cm28, equilibrium block): ~27% | fold less affinity for KV1.1 (vs KV1.2 and KV1.3) (hKV1.1; compared with KV1.2 and KV1.3): ~400 fold | inhibition of KV1.1 (hKV1.1; text of Discussion, high concentration ∼100× of Kd for KV1.3): did not inhibit | cytotoxicity (LDH) (CD4^+ TEM lymphocytes [2]): < 1% | koff (KV1.2 [3]): 0.0013 s⁻¹ | kon (KV1.2 [3]): 1.1e+06 M⁻¹ s⁻¹ | inhibition of hHV1 (hHV1): did not inhibit | Hill coefficient (H) (KV1.3 [4]; KV1.3, Hill fit of dose-response, n = 3–5): 0.93 | inhibition at 0.002 µM (KV1.3 [4]; read-out: inhibition of current at block equilibrium): ~58% | time for 90% recovery from block (KV1.3 [4]; wash-out with toxin-free solution after 2 nM Cm28): 10 min | inhibition of NaV1.5 (hNaV1.5): did not inhibit | inhibition of KV11.1 (hKV11.1 (hERG1)): did not inhibit | Hill coefficient (H) (KV1.2 [5]; KV1.2, Hill fit of dose-response, n = 3–5): 1.04 | recovery from block, % of control current (KV1.2 [5]; wash-out with toxin-free solution after 2 nM Cm28, took several minutes): ~85% | koff (KV1.3 [6]): 0.0028 ± 0.000215 s⁻¹ | kon (KV1.3 [6]): 1.3e+06 M⁻¹ s⁻¹ | IL2R expression in activated cells [7, 10]: strongly inhibited; also recorded: significantly reduced | IL2R expression in unstimulated cells [7, 11]: no change | inhibition of KCa1.1 (mKCa1.1): did not inhibit | inhibition of KCa3.1 (hKCa3.1): did not inhibit | inhibition of NaV1.4 (hNaV1.4): did not inhibit | CD40L expression in activated cells [8, 10]: strongly inhibited; also recorded: significantly reduced | CD40L expression in unstimulated cells [8, 11]: no change | inhibition of KV1.5 (hKV1.5): did not inhibit

[N-]=[N+]=[N-].[Na+] [NaN3, sodium azide]
cytotoxicity (LDH), positive control (CD4^+ TEM lymphocytes [2]; 50 mM NaN3): 15%

CC[N+](CC)(CC)CC.[Cl-] [TEA^+, reference compound]
inhibition in peak current, perfusion control (KV1.3 [4]; 10 mM TEA^+, KV1.3): ~50%

ChTx [reference compound]
block of KV1.x channel subtypes (KV channels): blocks more than one KV1.x channel subtypes with high affinity | inhibition in peak current, perfusion control (KV1.2 [5]; 14 nM ChTx, KV1.2): ~50%

MgTx (TIINVKCTSPKQCLPPCKAQFGQSAGAKCMNGKCKCYPH; UniProt P40755 1-39, looked up)
block of KV1.x channel subtypes (KV channels): blocks more than one KV1.x channel subtypes with high affinity | block of KV1.x channel subtypes (KV channels; listed as margatoxin): blocks different KV channels

rMgTx (TIINVKCTSPKQCLPPCKAQFGQSAGAKCMNGKCKCYPH; ends and bridges not checked; cysteine pairing not given here; UniProt P40755 1-39, looked up) [reference compound]
cytotoxicity (LDH) (CD4^+ TEM lymphocytes [2]): < 2% | viable cells (CD4^+ TEM lymphocytes [9]): ≥ 90% | IL2R expression, normalized to stimulated non-treated control [7, 12]: ~48% | CD40L expression, normalized to stimulated non-treated control [8, 12]: ~51%

From PMC9202693 (The Journal of General Physiology, 2022)
